{"source": "ChEMBL document CHEMBL2062375", "about": "“Discovery of an orally efficacious inhibitor of anaplastic lymphoma kinase” (J Med Chem, 2012)", "key": {"[1]": {"biological_target": "T1, Vascular endothelial growth factor receptor 3 (Homo sapiens, UniProt P35916)", "T1 sequence (P35916 whole entry)": "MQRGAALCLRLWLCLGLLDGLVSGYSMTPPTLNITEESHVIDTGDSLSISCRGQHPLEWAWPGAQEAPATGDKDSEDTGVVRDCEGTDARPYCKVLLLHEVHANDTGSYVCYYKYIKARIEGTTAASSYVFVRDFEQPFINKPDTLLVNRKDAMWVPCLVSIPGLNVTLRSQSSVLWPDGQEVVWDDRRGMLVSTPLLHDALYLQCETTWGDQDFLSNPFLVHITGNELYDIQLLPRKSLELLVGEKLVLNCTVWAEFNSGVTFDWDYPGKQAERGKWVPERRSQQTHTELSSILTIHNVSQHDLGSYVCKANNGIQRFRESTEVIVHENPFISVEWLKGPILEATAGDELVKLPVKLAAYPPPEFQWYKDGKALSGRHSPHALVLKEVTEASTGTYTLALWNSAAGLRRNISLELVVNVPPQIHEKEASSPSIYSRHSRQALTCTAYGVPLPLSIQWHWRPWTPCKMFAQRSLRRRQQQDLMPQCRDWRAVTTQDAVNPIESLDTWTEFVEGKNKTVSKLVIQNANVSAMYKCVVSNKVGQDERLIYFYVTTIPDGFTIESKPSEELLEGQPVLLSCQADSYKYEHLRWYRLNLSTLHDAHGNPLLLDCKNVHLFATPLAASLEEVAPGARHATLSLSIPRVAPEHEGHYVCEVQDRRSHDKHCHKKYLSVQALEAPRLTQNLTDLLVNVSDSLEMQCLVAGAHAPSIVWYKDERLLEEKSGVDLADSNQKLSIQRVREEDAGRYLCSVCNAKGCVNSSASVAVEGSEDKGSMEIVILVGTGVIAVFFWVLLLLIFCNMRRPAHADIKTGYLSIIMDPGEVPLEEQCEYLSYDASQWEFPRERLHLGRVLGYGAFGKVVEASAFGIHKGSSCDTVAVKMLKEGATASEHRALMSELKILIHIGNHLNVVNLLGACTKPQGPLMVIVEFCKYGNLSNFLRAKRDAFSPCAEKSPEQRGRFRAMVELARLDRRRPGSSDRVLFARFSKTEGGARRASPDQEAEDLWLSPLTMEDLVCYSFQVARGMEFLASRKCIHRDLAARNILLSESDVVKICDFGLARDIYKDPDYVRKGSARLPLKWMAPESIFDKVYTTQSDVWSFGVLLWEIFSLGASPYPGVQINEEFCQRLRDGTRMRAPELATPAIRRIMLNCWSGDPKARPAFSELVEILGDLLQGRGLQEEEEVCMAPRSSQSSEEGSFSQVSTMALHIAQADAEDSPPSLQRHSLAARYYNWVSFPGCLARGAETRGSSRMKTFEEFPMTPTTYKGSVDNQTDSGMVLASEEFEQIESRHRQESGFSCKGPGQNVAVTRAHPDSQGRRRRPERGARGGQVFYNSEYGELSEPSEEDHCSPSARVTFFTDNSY", "assay": "Inhibition of human Flt4", "in_short": "(§1)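 Millipore KinaseProfiler activity assays on a 259-kinase panel; kinases inhibited by ≥90% at 1 μM then taken to full IC50 determination.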"}, "[2]": {"biological_target": "T2, Tyrosine-protein kinase Fes/Fps (Homo sapiens, UniProt P07332)", "T2 sequence (P07332 whole entry)": "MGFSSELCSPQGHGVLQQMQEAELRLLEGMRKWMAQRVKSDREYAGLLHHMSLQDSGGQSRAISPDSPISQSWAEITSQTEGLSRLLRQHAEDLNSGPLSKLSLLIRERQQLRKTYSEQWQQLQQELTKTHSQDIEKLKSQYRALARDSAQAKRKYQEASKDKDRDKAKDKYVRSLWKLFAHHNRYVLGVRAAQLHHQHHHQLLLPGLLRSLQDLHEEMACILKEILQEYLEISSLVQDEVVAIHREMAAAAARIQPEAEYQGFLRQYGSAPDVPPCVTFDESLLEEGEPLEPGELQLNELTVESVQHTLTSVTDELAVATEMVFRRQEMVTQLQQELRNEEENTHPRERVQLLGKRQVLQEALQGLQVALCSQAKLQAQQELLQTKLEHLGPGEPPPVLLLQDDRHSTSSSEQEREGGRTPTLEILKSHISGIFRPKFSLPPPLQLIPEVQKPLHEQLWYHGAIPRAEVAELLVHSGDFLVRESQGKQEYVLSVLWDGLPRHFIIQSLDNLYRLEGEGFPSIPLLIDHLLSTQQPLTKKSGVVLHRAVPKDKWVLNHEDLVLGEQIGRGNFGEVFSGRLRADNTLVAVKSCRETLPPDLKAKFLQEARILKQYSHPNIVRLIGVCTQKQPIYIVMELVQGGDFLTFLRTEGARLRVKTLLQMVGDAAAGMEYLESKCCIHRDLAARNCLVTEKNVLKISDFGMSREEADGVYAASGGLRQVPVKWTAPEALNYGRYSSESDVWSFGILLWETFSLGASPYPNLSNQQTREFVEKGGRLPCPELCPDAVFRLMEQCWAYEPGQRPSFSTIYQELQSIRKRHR", "conditions": "1 uM"}, "[3]": {"biological_target": "T2, Tyrosine-protein kinase Fes/Fps", "assay": "Inhibition of human Fes", "in_short": "as §1"}, "[4]": {"assay": "Plasma clearance in Sprague-Dawley rat at 1 mg/kg, iv", "type": "ADME, organism-based", "set-up": "dose 1 mg/kg, route intravenous", "in_short": "(§2)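 IV PK: rats via lateral tail vein (1 mL/kg; 3% DMSO/30% Solutol/67% PBS), serial tail-vein blood over 6 h. Dogs and monkeys via saphenous vein (0.5 mL/kg in 40% HPβCD), femoral-vein blood over 24 h. Acetonitrile protein precipitation, LCMS/MS; noncompartmental parameters from individual animals, n = 3, mean ± SEM.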"}, "KARPAS-299": {"test_system": "KARPAS-299", "assay": "Antitumor activity against human KARPAS299 cells expressing NPM-ALK xenografted in SCID mouse assessed as tumor regression administered as po bid for 12 days", "type": "functional, organism-based", "in_short": "(§3)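 Female SCID/beige mice, 6–8 weeks old, implanted sc in the left flank with exponentially growing Karpas-299 cells. At about 600 mm³ tumours, mice were randomized (8–10/group) and given PEG400 vehicle or compound orally b.i.d., 100 μL, for 12 days. Tumour volume (0.5236LW(L+W)/2) and body weight were recorded every 2–3 days; Mann–Whitney test. Plasma and tumour levels were measured by LC-MS/MS 2 h after the final dose, mean ± SEM.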"}, "[5]": {"biological_target": "Mitogen-activated protein kinase 8 (Homo sapiens, UniProt P45983)", "sequence (P45983 whole entry)": "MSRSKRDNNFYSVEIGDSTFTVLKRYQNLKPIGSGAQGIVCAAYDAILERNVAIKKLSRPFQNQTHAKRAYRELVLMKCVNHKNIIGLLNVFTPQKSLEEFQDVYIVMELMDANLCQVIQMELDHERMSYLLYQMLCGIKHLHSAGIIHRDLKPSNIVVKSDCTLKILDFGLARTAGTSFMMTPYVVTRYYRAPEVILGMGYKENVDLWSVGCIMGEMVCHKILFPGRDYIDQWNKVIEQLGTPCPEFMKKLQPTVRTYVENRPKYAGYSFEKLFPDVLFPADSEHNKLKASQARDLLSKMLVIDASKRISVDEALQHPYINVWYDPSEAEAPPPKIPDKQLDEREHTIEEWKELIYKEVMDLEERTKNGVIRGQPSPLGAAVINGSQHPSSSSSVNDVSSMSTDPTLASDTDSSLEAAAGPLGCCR", "conditions": "1 uM"}, "[6]": {"biological_target": "Mitogen-activated protein kinase kinase kinase kinase 2 (Homo sapiens, UniProt Q12851)", "assay": "Inhibition of human GCK", "in_short": "as §1"}, "[7]": {"assay": "Volume of distribution in Beagle dog at 1 mg/kg, iv", "type": "ADME, organism-based, Canis lupus familiaris", "set-up": "dose 1 mg/kg, route intravenous", "conditions": "in vivo", "in_short": "as §2"}, "[8]": {"assay": "AUC in Beagle dog at 1 mg/kg, iv", "type": "ADME, organism-based, Canis lupus familiaris", "set-up": "dose 1 mg/kg, route intravenous", "conditions": "plasma", "in_short": "(§4)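 Dog and monkey PK. IV 0.5 mL/kg in 40% HPβCD via the saphenous vein. Oral dosing was 1 mL/kg by gavage in dogs and 2 mL/kg by nasogastric tube in monkeys, after an overnight fast. Serial femoral-vein blood was taken into heparin over 24 h. Plasma was acetonitrile-precipitated and analysed by LC-MS/MS. Parameters were noncompartmental, n = 3, mean ± SEM.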"}, "[9]": {"assay": "AUC in cynomolgus monkey at 1 mg/kg, iv", "type": "ADME, organism-based, Macaca fascicularis", "set-up": "dose 1 mg/kg, route intravenous", "conditions": "plasma", "in_short": "as §4"}, "[10]": {"assay": "Cmax in Sprague-Dawley rat at 10 mg/kg, po", "type": "ADME, organism-based", "set-up": "dose 10 mg/kg, route oral", "conditions": "in vivo", "in_short": "(§5)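 Rat PK. IV via the lateral tail vein, 1 mL/kg in 3% DMSO/30% Solutol/67% PBS, or oral gavage at 5 mL/kg in 40% HPβCD, after an overnight fast. Serial tail-vein blood was taken into heparin over 6 h. Plasma was acetonitrile-precipitated and analysed by LC-MS/MS. Parameters were noncompartmental, n = 3, mean ± SEM.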"}, "[11]": {"assay": "Tmax in Beagle dog at 10 mg/kg, po", "type": "ADME, organism-based, Canis lupus familiaris", "set-up": "dose 10 mg/kg, route oral", "conditions": "in vivo", "in_short": "(§6)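 PK: overnight-fasted animals. Rat oral gavage 5 mL/kg in 40% HPβCD, serial tail-vein blood over 6 h. Dog oral gavage 1 mL/kg, monkey nasogastric 2 mL/kg, femoral-vein blood over 24 h. Plasma protein-precipitated with acetonitrile, LCMS/MS with internal standard; noncompartmental analysis, individual animals n = 3, mean ± SEM.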"}, "[12]": {"biological_target": "T1, Vascular endothelial growth factor receptor 3", "conditions": "1 uM"}, "[13]": {"biological_target": "Serine/threonine-protein kinase Chk2 (Homo sapiens, UniProt O96017)", "conditions": "1 uM"}, "Rattus norvegicus": {"test_system": "Rattus norvegicus", "assay": "Ratio of AUC (0 to 12 h) at 10 mg/kg, po to AUC (0 to 12 h) at 100 mg/kg, po in rat", "type": "ADME, organism-based", "conditions": "in vivo", "in_short": "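Oral dose-escalation PK study in rats at 10, 30, 55 and 100 mg/kg. […] The ratio compares the 10 mg/kg value with the 100 mg/kg value.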"}, "[14]": {"assay": "Drug level in SCID/beige mouse tumor xenografted with human KARPAS299 cells expressing NPM-ALK at 30 mg/kg, po bid after 2 hrs post last dose by LC-MS/MS analysis", "type": "ADME, organism-based, Neoplasm, KARPAS-299", "set-up": "dose 30 mg/kg, route oral", "conditions": "read-out: Drug uptake", "in_short": "as §3"}, "[15]": {"biological_target": "Ribosomal protein S6 kinase alpha-1 (Homo sapiens, UniProt Q15418)", "sequence (Q15418 whole entry)": "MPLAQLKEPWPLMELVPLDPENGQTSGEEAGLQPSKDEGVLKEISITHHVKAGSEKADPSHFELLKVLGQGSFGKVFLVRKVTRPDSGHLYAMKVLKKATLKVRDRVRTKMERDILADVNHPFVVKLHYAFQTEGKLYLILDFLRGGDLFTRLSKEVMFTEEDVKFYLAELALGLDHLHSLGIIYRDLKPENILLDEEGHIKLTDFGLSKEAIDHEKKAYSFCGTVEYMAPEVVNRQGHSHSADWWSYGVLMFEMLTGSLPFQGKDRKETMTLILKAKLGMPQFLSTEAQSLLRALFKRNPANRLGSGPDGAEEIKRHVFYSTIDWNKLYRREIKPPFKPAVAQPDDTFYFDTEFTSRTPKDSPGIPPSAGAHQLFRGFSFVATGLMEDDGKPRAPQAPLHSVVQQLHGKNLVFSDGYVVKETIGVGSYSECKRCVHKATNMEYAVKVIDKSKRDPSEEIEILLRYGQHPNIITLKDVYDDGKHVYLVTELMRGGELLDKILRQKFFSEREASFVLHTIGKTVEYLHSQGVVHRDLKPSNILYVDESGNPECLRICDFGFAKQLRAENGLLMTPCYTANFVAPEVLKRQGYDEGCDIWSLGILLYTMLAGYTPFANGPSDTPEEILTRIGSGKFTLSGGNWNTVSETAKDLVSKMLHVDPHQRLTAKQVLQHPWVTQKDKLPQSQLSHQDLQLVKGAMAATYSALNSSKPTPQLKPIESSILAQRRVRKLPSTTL", "assay": "Inhibition of human Rsk1", "in_short": "as §1"}, "[16]": {"biological_target": "NUAK family SNF1-like kinase 1 (Homo sapiens) (UniProt O60285)", "sequence (O60285 whole entry)": "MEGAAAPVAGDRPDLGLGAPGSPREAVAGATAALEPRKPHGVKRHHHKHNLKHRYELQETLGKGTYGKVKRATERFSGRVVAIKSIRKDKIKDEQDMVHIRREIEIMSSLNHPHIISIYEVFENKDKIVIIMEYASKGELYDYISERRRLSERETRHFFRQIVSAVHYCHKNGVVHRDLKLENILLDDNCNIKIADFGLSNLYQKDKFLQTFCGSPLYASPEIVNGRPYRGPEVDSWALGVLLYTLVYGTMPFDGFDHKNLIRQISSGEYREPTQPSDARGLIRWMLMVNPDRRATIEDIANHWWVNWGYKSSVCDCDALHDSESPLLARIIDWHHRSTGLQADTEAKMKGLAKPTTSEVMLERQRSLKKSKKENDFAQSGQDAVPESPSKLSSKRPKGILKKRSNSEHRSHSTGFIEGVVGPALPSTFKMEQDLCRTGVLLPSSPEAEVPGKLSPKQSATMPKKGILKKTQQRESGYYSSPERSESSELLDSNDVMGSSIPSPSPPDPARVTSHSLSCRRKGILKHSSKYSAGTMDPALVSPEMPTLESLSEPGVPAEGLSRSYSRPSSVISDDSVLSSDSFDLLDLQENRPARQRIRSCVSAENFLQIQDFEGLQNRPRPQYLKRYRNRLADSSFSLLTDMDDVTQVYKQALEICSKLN", "conditions": "1 uM"}, "[17]": {"assay": "Cmax in CD-1 mouse at 10 mg/kg, po", "type": "ADME, organism-based", "set-up": "dose 10 mg/kg, route oral", "conditions": "in vivo", "in_short": "(§7)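 Mouse PK. IV via the lateral tail vein in 3% DMSO/30% Solutol/67% PBS, or oral gavage in 100% PEG400, 100 μL dose volume, after an overnight fast. Trunk blood was taken from three mice per time point over 6 h. Plasma was acetonitrile-precipitated and analysed by LC-MS/MS. Parameters were derived noncompartmentally.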"}, "[18]": {"assay": "AUC in Sprague-Dawley rat at 10 mg/kg, po", "type": "ADME, organism-based", "set-up": "dose 10 mg/kg, route oral", "conditions": "plasma", "in_short": "as §5"}, "[19]": {"assay": "Cmax in rat at 100 mg/kg, po", "type": "ADME, organism-based", "set-up": "dose 100 mg/kg, route oral", "conditions": "in vivo", "in_short": "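Rat oral dose escalation at 10, 30, 55 and 100 mg/kg. Gavage at 5 mL/kg in 40% HPβCD after an overnight fast. Serial tail-vein blood was drawn into heparinized tubes. Plasma was protein-precipitated with acetonitrile and assayed by LC-MS/MS. Cmax and AUC0–12 were derived noncompartmentally; n = 2 at 10 mg/kg.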"}, "[20]": {"assay": "Half life in SCID mouse at 1 mg/kg, iv", "type": "ADME, organism-based", "set-up": "dose 1 mg/kg, route intravenous", "conditions": "in vivo", "in_short": "as §7"}, "Mus musculus": {"test_system": "Mus musculus", "assay": "Toxicity in SCID mouse xenografted with human KARPAS299 cells expressing NPM-ALK assessed as overt toxicity at 10 to 30 mg/kg, po bid", "type": "organism-based, KARPAS-299", "set-up": "dose 10-30 mg/kg, route oral", "conditions": "in vivo", "in_short": "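Female SCID/beige mice (6–8 weeks), Karpas-299 cells implanted sc in left flank; at ~600 mm³ randomized (8–10/group), dosed orally in PEG400, 100 μL, b.i.d. for 12 days. Body weight every 2–3 days; plasma and tumor sampled 2 h after final dose, drug by LCMS/MS; Mann–Whitney rank sum statistics.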"}, "[21]": {"assay": "Cmax in SCID mouse at 10 mg/kg, po", "type": "ADME, organism-based", "set-up": "dose 10 mg/kg, route oral", "conditions": "in vivo", "in_short": "as §7"}, "[22]": {"assay": "Cmax in cynomolgus monkey at 10 mg/kg, po", "type": "ADME, organism-based, Macaca fascicularis", "set-up": "dose 10 mg/kg, route oral", "conditions": "in vivo", "in_short": "as §4"}, "[23]": {"assay": "Plasma clearance in cynomolgus monkey at 1 mg/kg, iv", "type": "ADME, organism-based, Macaca fascicularis", "set-up": "dose 1 mg/kg, route intravenous", "in_short": "as §2"}, "[24]": {"biological_target": "Protein-tyrosine kinase 6 (Homo sapiens, UniProt Q13882)", "conditions": "1 uM"}, "[25]": {"biological_target": "Ribosomal protein S6 kinase alpha-2 (Homo sapiens, UniProt Q15349)", "sequence (Q15349 whole entry)": "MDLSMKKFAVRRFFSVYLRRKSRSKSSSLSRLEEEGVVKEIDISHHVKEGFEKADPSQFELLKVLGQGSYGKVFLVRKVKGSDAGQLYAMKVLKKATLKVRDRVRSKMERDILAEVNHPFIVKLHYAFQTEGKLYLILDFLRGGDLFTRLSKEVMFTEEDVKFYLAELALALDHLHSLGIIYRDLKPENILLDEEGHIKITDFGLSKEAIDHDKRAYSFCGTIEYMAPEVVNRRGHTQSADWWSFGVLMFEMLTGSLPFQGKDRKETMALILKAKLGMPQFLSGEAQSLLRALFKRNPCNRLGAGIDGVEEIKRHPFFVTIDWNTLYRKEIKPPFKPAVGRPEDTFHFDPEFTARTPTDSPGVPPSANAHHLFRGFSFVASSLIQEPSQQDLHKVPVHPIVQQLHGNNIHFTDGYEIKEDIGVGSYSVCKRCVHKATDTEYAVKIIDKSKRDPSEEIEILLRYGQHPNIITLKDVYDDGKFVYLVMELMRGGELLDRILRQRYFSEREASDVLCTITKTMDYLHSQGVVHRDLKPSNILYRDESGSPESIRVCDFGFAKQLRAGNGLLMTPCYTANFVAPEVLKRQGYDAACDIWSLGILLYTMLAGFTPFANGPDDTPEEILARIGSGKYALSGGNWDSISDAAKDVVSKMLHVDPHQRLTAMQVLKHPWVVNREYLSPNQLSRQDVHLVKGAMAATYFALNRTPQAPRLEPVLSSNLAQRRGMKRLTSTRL", "conditions": "1 uM"}, "[26]": {"assay": "Oral bioavailability in cynomolgus monkey at 10 mg/kg", "type": "ADME, organism-based, Macaca fascicularis", "conditions": "in vivo", "in_short": "as §6"}, "[27]": {"biological_target": "Receptor-type tyrosine-protein kinase FLT3 (Homo sapiens) (UniProt P36888)", "conditions": "1 uM"}}}
{"compound": "COc1c(Nc2ncc(Cl)c(N[C@H]3[C@@H](C(N)=O)[C@@H]4C=C[C@H]3C4)n2)ccc2c1CC[C@@H](N1CCOCC1)CC2", "values": [{"measurement": "IC50", "setting": "[1]", "result": 48, "unit": "nM"}, {"measurement": "inhibition", "setting": "[2]", "result": "> 90", "unit": "%"}, {"measurement": "IC50", "setting": "[3]", "result": 99, "unit": "nM"}, {"measurement": "clearance", "setting": "[4]", "result": 17, "unit": "mL/min/kg"}, {"measurement": "Activity", "setting": "KARPAS-299", "result": "Dose-dependent effect"}, {"measurement": "inhibition", "setting": "[5]", "result": "> 90", "unit": "%"}, {"measurement": "IC50", "setting": "[6]", "result": 60, "unit": "nM"}, {"measurement": "Vd", "setting": "[7]", "result": 8.2, "unit": "L/kg"}, {"measurement": "AUC", "setting": "[8]", "result": 409, "unit": "ng·h/mL"}, {"measurement": "AUC", "setting": "[9]", "result": 615, "unit": "ng·h/mL"}, {"measurement": "Cmax", "setting": "[10]", "result": 599, "unit": "ng/mL"}, {"measurement": "Tmax", "setting": "[11]", "result": 0.8, "unit": "h"}, {"measurement": "inhibition", "setting": "[12]", "result": "> 90", "unit": "%"}, {"measurement": "inhibition", "setting": "[13]", "result": "> 90", "unit": "%"}, {"measurement": "Ratio", "setting": "Rattus norvegicus", "result": 15}, {"measurement": "concentration at 2 h", "setting": "[14]", "result": 4040, "unit": "ng/g"}, {"measurement": "IC50", "setting": "[15]", "result": 61, "unit": "nM"}, {"measurement": "inhibition", "setting": "[16]", "result": "> 90", "unit": "%"}, {"measurement": "Cmax", "setting": "[17]", "result": 880, "unit": "ng/mL"}, {"measurement": "AUC", "setting": "[18]", "result": 4830, "unit": "ng·h/mL"}, {"measurement": "Cmax", "setting": "[19]", "result": 3050, "unit": "ng/mL"}, {"measurement": "half-life", "setting": "[20]", "result": 1.8, "unit": "h"}, {"measurement": "Activity", "setting": "Mus musculus", "result": "Non-toxic"}, {"measurement": "Cmax", "setting": "[21]", "result": 2750, "unit": "ng/mL"}, {"measurement": "Cmax", "setting": "[22]", "result": 170, "unit": "ng/mL"}, {"measurement": "clearance", "setting": "[23]", "result": 28, "unit": "mL/min/kg"}, {"measurement": "inhibition", "setting": "[24]", "result": "> 90", "unit": "%"}, {"measurement": "inhibition", "setting": "[25]", "result": "> 90", "unit": "%"}, {"measurement": "bioavailability", "setting": "[26]", "result": 16, "unit": "%"}, {"measurement": "inhibition", "setting": "[27]", "result": "> 90", "unit": "%"}]}
